Assay results reported in ChEMBL document CHEMBL1141586, “Design and optimization of imidazole derivatives as potent CXCR3 antagonists” (Bioorg Med Chem Lett, 2008).
Converted amounts (≈) assume the structure as drawn.

How the values were obtained:
[1] = target: T1, C-X-C chemokine receptor type 3 (Homo sapiens, UniProt P49682); assay: Displacement of [125I]IP10 from human recombinant CXCR3 receptor expressed in IL2-activated human PBMC
T1 sequence (P49682 whole entry): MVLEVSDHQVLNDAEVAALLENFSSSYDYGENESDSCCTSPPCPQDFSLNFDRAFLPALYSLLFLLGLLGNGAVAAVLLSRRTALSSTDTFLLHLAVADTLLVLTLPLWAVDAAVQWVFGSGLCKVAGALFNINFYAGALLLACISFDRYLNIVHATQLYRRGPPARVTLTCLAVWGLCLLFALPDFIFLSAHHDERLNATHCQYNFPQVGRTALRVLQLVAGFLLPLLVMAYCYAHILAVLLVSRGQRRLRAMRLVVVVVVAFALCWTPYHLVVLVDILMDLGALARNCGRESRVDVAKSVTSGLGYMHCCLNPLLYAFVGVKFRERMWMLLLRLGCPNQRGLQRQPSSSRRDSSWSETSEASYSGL

[2] = target: T1, C-X-C chemokine receptor type 3; assay: Displacement of [125I]IP10 from human recombinant CXCR3 receptor expressed in IL2-activated human PBMC in presence of plasma
Outline: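 PBMC were activated for 14 days with anti-CD3 mAb and recombinant human IL-2, then co-incubated with antagonist and recombinant human 125I-IP10 for 2 h at room temperature in EDTA-anticoagulated human plasma (from frozen stocks). Cells were filter-harvested and bound radioactivity counted by scintillation. IC50 is the mean of three experiments.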

[3] = target: T2, C-X-C chemokine receptor type 3 (Homo sapiens) (UniProt P49682); assay: Antagonist activity at human CXCR3 receptor assessed as ITAC-induced cellular migration in PBMC in presence of plasma; type: functional
T2 sequence (whole entry): T1 sequence (P49682 whole entry)

Liver microsomes = assay: Metabolic stability in human liver microsomes assessed as decrease in glutathione conjugate formation; type: ADME, Microsome; set-up: scale not given: the % may be the effect or the level left
Rattus norvegicus [4] = assay: Clearance in rat at 0.5 mg/kg, iv; type: ADME, organism-based; set-up: dose 0.5 mg/kg, route intravenous; settings: in vivo
Outline: (§1)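 Rats given a single intravenous dose of 0.5 mg/kg; clearance, AUC and mean residence time derived from plasma exposure; n = 2 animals.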

Rattus norvegicus [5] = assay: AUC in rat at 0.5 mg/kg, iv; type: ADME, organism-based, Plasma; set-up: dose 0.5 mg/kg, route intravenous; settings: in vivo; outline: as §1
[6] = Mean residence time in rat at 0.5 mg/kg, iv; type: ADME, organism-based; set-up: dose 0.5 mg/kg, route intravenous; settings: in vivo; outline: as §1
[7] = AUC in rat at 2 mg/kg, po; type: ADME, organism-based; set-up: dose 2 mg/kg, route oral; settings: plasma
[8] = Mean residence time in rat at 2 mg/kg, po; type: ADME, organism-based; set-up: dose 2 mg/kg, route oral; settings: in vivo
[9] = Oral bioavailability in rat at 2 mg/kg; type: ADME, organism-based; settings: in vivo
[10] = Solubility at pH 7.4; type: physicochemical; settings: buffer
Outline: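 10 mM DMSO stock added to pH 7.4 assay buffer, final DMSO about 1%. Compound concentration in the supernatant is measured.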

[11] = Membrane permeability by PAMPA assay; type: ADME; settings: read-out: permeability
Outline: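 PAMPA: passive permeation across an artificial phospholipid bilayer membrane; result expressed in 10^-6 cm/s.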

For CCS(=O)(=O)CCN(C(=O)Cc1ccc(F)c(C(F)(F)F)c1)[C@H](C)c1nc(C2CC2)c(CO)n1-c1ccc(C#N)cc1, the IC50 [1] was 10 nM, the IC50 [2] was 33 nM and the Activity [3] was 113 nM. For the same molecule, the Activity (Liver microsomes) was 1%.
CCS(=O)(=O)CCN(C(=O)Cc1ccc(F)c(C(F)(F)F)c1)[C@H](C)c1nc(-c2cccnc2)cn1-c1ccc(C#N)cc1 showed an IC50 [1] of 2.3 nM, an IC50 [2] of 29 nM and an Activity [3] of 91 nM.
Molecule CCOc1ccc(-n2cc(-c3ccccc3)nc2[C@@H](C)N(CCS(=O)(=O)CC)C(=O)Cc2ccc(F)c(C(F)(F)F)c2)cc1 has an IC50 [1] of 0.4 nM and an IC50 [2] of 4.5 nM.
Work on CCS(=O)(=O)CCN(C(=O)Cc1ccc(F)c(C(F)(F)F)c1)[C@H](C)c1nc(C2CC2)c(-c2ccccc2)n1-c1ccc(C#N)cc1 yielded an IC50 [1] of 752 nM and an IC50 [2] of 10000 nM.
For CCS(=O)(=O)CCN(C(=O)Cc1ccc(F)c(C(F)(F)F)c1)[C@H](C)c1nc(-c2ccccn2)cn1-c1ccc(C#N)cc1, the IC50 [1] was 4 nM, the IC50 [2] was 43 nM and the Activity [3] was 33 nM.
CCS(=O)(=O)CCN(C(=O)Cc1ccc(F)c(C(F)(F)F)c1)[C@H](C)c1nc(C2CC2)c(C(F)(F)F)n1-c1ccc(C#N)cc1 showed an IC50 [1] of 19 nM, an IC50 [2] of 45 nM and an Activity [3] of 268 nM. For the same molecule, the Activity (Liver microsomes) was 0%.
In the case of CCS(=O)(=O)CCN(C(=O)Cc1ccc(F)c(C(F)(F)F)c1)[C@H](C)c1nc(-c2ccccc2)cn1-c1ccc(C#N)cc1, the IC50 [1] is reported as 0.7 nM, the IC50 [2] is reported as 14 nM and the Activity [3] is reported as 10 nM. For the same molecule, the CL (Rattus norvegicus [4]) was 91.7 mL/min/kg, the AUC (Rattus norvegicus [5]) was 92 ng·h/mL and the MRT [6] was 0.3 h. The AUC [7] was 11 ng·h/mL, the MRT [8] was 0.9 h and the bioavailability [9] was 3%. It also gave a solubility [10] of 0.5 µg/mL (≈ 0.816 µM) and a Papp [11] of 0.9 ×10⁻⁶ cm/s.
Molecule CCS(=O)(=O)CCN(C(=O)Cc1ccc(F)c(C(F)(F)F)c1)[C@H](C)c1nc(C(C)C)cn1-c1ccc(C#N)cc1 has an IC50 [1] of 2.6 nM, an IC50 [2] of 19 nM and an Activity [3] of 54 nM.
For CCOc1ccc(-n2cc(-c3ccccc3)nc2[C@@H](C)N(CCS(=O)(=O)CC)C(=O)Cn2nnc(-c3ccc(C(F)(F)F)cc3)n2)cc1, the IC50 [1] was 2.1 nM and the IC50 [2] was 19 nM.
CCOc1ccc(-n2cc(-c3ccccc3)nc2[C@@H](C)N(CCS(=O)(=O)CC)C(=O)Cn2nnc(C3CC3)n2)cc1 showed an IC50 [1] of 44 nM and an IC50 [2] of 1660 nM.
CCOc1ccc(-n2cc(-c3ccccc3)nc2[C@@H](C)N(C[C@H]2CCCN2)C(=O)Cc2ccc(F)c(C(F)(F)F)c2)cc1 showed an IC50 [1] of 46 nM and an IC50 [2] of 36 nM.
In the case of CCOc1ccc(-n2cc(-c3ccccc3)nc2[C@@H](C)N(CCS(=O)(=O)CC)C(=O)Cn2ccc(C(F)(F)F)n2)cc1, the IC50 [1] is reported as 40 nM and the IC50 [2] is reported as 1120 nM.
Work on CCS(=O)(=O)CCN(C(=O)Cc1ccc(F)c(C(F)(F)F)c1)[C@H](C)c1nc(C2CC2)cn1-c1ccc(C#N)cc1 yielded an IC50 [1] of 6.6 nM, an IC50 [2] of 37 nM and an Activity [3] of 53 nM. It also gave a CL (Rattus norvegicus [4]) of 55 mL/min/kg, an AUC (Rattus norvegicus [5]) of 149 ng·h/mL and an MRT [6] of 1 h. The AUC [7] was 95 ng·h/mL, the MRT [8] was 2.4 h and the bioavailability [9] was 16%. It also gave a solubility [10] of 32 µg/mL (≈ 55.5 µM), a Papp [11] of 5.1 ×10⁻⁶ cm/s and an Activity (Liver microsomes) of 44%.
In the case of CCOc1ccc(-n2ccnc2[C@@H](C)N(Cc2cccnc2)C(=O)Cc2ccc(F)c(C(F)(F)F)c2)cc1, the IC50 [1] is reported as 1800 nM.
Molecule CCOc1ccc(-n2cc(-c3ccccc3)nc2[C@@H](C)N(CCS(=O)(=O)CC)C(=O)Cn2nnc(-c3ccc(F)cc3)n2)cc1 has an IC50 [1] of 5 nM and an IC50 [2] of 47 nM.
Molecule CCS(=O)(=O)CCN(C(=O)Cc1ccc(F)c(C(F)(F)F)c1)[C@H](C)c1nc(C(C)(C)C)cn1-c1ccc(C#N)cc1 has an IC50 [1] of 2.5 nM, an IC50 [2] of 21 nM and an Activity [3] of 100 nM.
For CCOc1ccc(-n2cc(-c3ccccc3)nc2[C@@H](C)N(C[C@@H]2CCCN2)C(=O)Cc2ccc(F)c(C(F)(F)F)c2)cc1, the IC50 [1] was 11 nM and the IC50 [2] was 20 nM.
Work on C=Cc1c(C2CC2)nc([C@@H](C)N(CCS(=O)(=O)CC)C(=O)Cc2ccc(F)c(C(F)(F)F)c2)n1-c1ccc(C#N)cc1 yielded an IC50 [1] of 3.8 nM, an IC50 [2] of 22 nM and an Activity [3] of 45 nM. For the same molecule, the Activity (Liver microsomes) was 8%.
CCOc1ccc(-n2cc(-c3ccccc3)nc2[C@@H](C)N(C[C@@H]2CCCN2C)C(=O)Cc2ccc(F)c(C(F)(F)F)c2)cc1 gave an IC50 [1] of 6.4 nM and an IC50 [2] of 31 nM.
CCOc1ccc(-n2cc(-c3ccccc3)nc2[C@@H](C)N(Cc2ccncc2)C(=O)Cc2ccc(F)c(C(F)(F)F)c2)cc1 showed an IC50 [1] of 35 nM and an IC50 [2] of 129 nM.
CCOc1ccc(-n2cc(-c3ccccc3)nc2[C@@H](C)N(CCCS(=O)(=O)CC)C(=O)Cc2ccc(F)c(C(F)(F)F)c2)cc1 gave an IC50 [1] of 2.4 nM and an IC50 [2] of 18 nM.
In the case of CCOc1ccc(-n2cc(-c3ccccc3)nc2[C@@H](C)N(CCS(=O)(=O)CC)C(=O)Cn2nnc(-c3ccccc3)n2)cc1, the IC50 [1] is reported as 9.4 nM and the IC50 [2] is reported as 69 nM.
Molecule CCOc1ccc(-n2cc(-c3ccccc3)nc2[C@@H](C)N(Cc2ccccn2)C(=O)Cc2ccc(F)c(C(F)(F)F)c2)cc1 has an IC50 [1] of 80 nM and an IC50 [2] of 1180 nM.
For CCS(=O)(=O)CCN(C(=O)Cc1ccc(F)c(C(F)(F)F)c1)[C@H](C)c1nc(C2CC2)c(C(F)F)n1-c1ccc(C#N)cc1, the IC50 [1] was 12 nM, the IC50 [2] was 18 nM and the Activity [3] was 20 nM. It also gave a CL (Rattus norvegicus [4]) of 36.7 mL/min/kg, an AUC (Rattus norvegicus [5]) of 237 ng·h/mL and an MRT [6] of 0.9 h. The AUC [7] was 456 ng·h/mL, the MRT [8] was 2.4 h and the bioavailability [9] was 48%. It also gave an Activity (Liver microsomes) of 0%.
CCOc1ccc(-n2cc(-c3ccccc3)nc2[C@@H](C)N(CCS(=O)(=O)CC)C(=O)Cn2cc(-c3ccccc3)nn2)cc1 showed an IC50 [1] of 5.6 nM and an IC50 [2] of 49 nM.
With CCOc1ccc(-n2cc(-c3ccccc3)nc2[C@@H](C)N(CCS(=O)(=O)CC)C(=O)Cc2ccc(OC(F)(F)F)cc2)cc1 the IC50 [1] was 7.1 nM and the IC50 [2] was 45 nM.
Work on CCOCCN(C(=O)Cc1ccc(F)c(C(F)(F)F)c1)[C@H](C)c1nc(-c2ccccc2)cn1-c1ccc(OCC)cc1 yielded an IC50 [1] of 11 nM and an IC50 [2] of 202 nM.
CCS(=O)(=O)CCN(C(=O)Cc1ccc(F)c(C(F)(F)F)c1)[C@H](C)c1nc(C2CC2)c(Cl)n1-c1ccc(C#N)cc1 gave an IC50 [1] of 7.8 nM, an IC50 [2] of 24 nM and an Activity [3] of 80 nM. It also gave a CL (Rattus norvegicus [4]) of 38.3 mL/min/kg, an AUC (Rattus norvegicus [5]) of 219 and an MRT [6] of 1.3 h. For the same molecule, the AUC [7] was 225 ng·h/mL, the MRT [8] was 5.4 h and the bioavailability [9] was 26%. It also gave an Activity (Liver microsomes) of 0%.
CCOc1ccc(-n2cc(-c3ccccc3)nc2[C@@H](C)N(Cc2cccnc2)C(=O)Cc2ccc(F)c(C(F)(F)F)c2)cc1 showed an IC50 [1] of 11 nM and an IC50 [2] of 91 nM.
In the case of CCS(=O)(=O)CCN(C(=O)Cc1ccc(F)c(C(F)(F)F)c1)[C@H](C)c1nc(C2CC2)c(CF)n1-c1ccc(C#N)cc1, the IC50 [1] is reported as 8 nM, the IC50 [2] is reported as 28 nM and the Activity [3] is reported as 119 nM.
For CCOc1ccc(-n2cc(-c3ccccc3)nc2[C@@H](C)N(CCS(=O)(=O)CC)C(=O)Cn2cnc(-c3ccccc3)c2)cc1, the IC50 [1] was 4.8 nM and the IC50 [2] was 24 nM.
For CCS(=O)(=O)CCN(C(=O)Cc1ccc(F)c(C(F)(F)F)c1)[C@H](C)c1nc(C2CC2)c(C#N)n1-c1ccc(C#N)cc1, the IC50 [1] was 72 nM, the IC50 [2] was 276 nM and the Activity (Liver microsomes) was 0%.
Molecule CCOc1ccc(-n2cc(-c3ccccc3)nc2[C@@H](C)N(C[C@H]2CCCN2C)C(=O)Cc2ccc(F)c(C(F)(F)F)c2)cc1 has an IC50 [1] of 14 nM and an IC50 [2] of 81 nM.
With CCc1c(C2CC2)nc([C@@H](C)N(CCS(=O)(=O)CC)C(=O)Cc2ccc(F)c(C(F)(F)F)c2)n1-c1ccc(C#N)cc1 the IC50 [1] was 3.2 nM, the IC50 [2] was 16 nM and the Activity [3] was 29 nM. It also gave an Activity (Liver microsomes) of 14%.
